Data as given in ChEMBL document CHEMBL1141541, “The discovery of (R)-2-(sec-butylamino)-N-(2-methyl-5-(methylcarbamoyl)phenyl) thiazole-5-carboxamide (BMS-640994)-A potent and efficacious p38alpha MAP kinase inhibitor” (Bioorg Med Chem Lett, 2008).
Values after ≈ are worked out from the molar mass of the structure shown. Active and inactive are the calls of the source. The rule behind the calls is not given here.

Tests used:
[1] = test system: PBMC; assay: Inhibition of LPS-induced TNFalpha biosynthesis in human PBMC; type: functional, cell-based
Summary of the method: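 PBMCs isolated from human whole blood by Ficoll–Hypaque density gradient centrifugation, resuspended at 5 · 10⁶/mL in RPMI with 10% fetal bovine serum. Cells preincubated with compound (0.2% DMSO) 5 min at RT, then LPS added (200 ng/mL stock), 6 h at 37 °C. Medium TNFα measured by ELISA; IC₅₀ from linear regression. Duplicate typical.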

[2] = biological target: Tyrosine-protein kinase Lck (Homo sapiens, UniProt P06239); assay: Inhibition of Lck
[3] = biological target: Mitogen-activated protein kinase 14 (Homo sapiens, UniProt Q16539)
[4] = test system: Serum; assay: Drug level in LPS challenged mouse serum at 5 mg/kg, po; type: ADME, organism-based; set-up: dose 5 mg/kg, route oral; conditions: in vivo, read-out: Drug uptake
Summary of the method: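 Serum drug concentration in mice measured in the LPS challenge study after 5 mg/kg oral dosing, 4 h or 24 h pre-dosing interval.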

[5] = test system: Mus musculus; assay: Inhibition of LPS-induced TNFalpha production in mouse at 5 mg/kg, po administered 4 hrs before LPS challenge relative to control; type: functional
Summary of the method: (§1)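 Mice given 5 mg/kg orally, then LPS challenge after a 4 h or 24 h pre-dosing interval. Circulating TNFα reduction reported as percent versus vehicle, mean ± SD, n = 8 animals; Student's t-test.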

[6] = test system: PBMC; assay: Inhibition of LPS-induced IL1-beta production in human PBMC; type: functional, cell-based
[7] = test system: Liver microsomes; assay: Metabolic stability in human liver microsomes; type: ADME, Microsome
[8] = test system: Rattus norvegicus; assay: Inhibition of disease progression in rat adjuvant-induced arthritis model assessed as paw swelling at 1 mg/kg, po qd; type: functional, organism-based; set-up: dose 1 mg/kg
Summary of the method: (§2)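 Rat adjuvant-induced arthritis, compound given orally once daily; disease progression read as paw swelling over study days 10–21 versus vehicle; Student's t-test.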

[9] = biological target: hERG (KCNH2) (Homo sapiens, UniProt Q12809); assay: Inhibition of human ERG at 30 uM by patch clamp assay
[10] = biological target: T1, Cytochrome P450 1A2 (Homo sapiens, UniProt P05177); assay: Inhibition of CYP1A2; type: ADME
T1 sequence (P05177 whole entry): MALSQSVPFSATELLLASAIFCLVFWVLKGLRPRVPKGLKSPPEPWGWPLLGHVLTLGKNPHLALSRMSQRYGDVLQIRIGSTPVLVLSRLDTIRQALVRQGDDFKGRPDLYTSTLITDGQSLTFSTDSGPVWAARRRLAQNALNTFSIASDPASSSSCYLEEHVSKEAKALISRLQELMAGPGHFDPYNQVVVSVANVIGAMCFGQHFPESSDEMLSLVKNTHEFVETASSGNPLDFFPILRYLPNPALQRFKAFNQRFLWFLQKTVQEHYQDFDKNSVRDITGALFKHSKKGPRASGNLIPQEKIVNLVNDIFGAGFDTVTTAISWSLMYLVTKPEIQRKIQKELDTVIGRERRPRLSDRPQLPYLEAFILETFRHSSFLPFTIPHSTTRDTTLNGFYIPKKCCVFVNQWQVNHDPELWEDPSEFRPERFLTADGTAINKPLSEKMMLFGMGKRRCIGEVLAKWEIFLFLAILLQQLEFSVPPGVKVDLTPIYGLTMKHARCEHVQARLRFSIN

[11] = Aqueous solubility at pH 6.5; type: physicochemical; conditions: buffer
[12] = AUC (0 to 24hrs) in rat at 10 mg/kg, po; type: ADME, organism-based; set-up: time < 24 hr, dose 10 mg/kg, route oral; conditions: plasma
[13] = Clearance in rat at 1 mg/kg, iv; type: ADME, organism-based; set-up: dose 1 mg/kg, route intravenous; conditions: in vivo
Summary of the method: (§3)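 Rat pharmacokinetics: iv dose 1 mg/kg and po dose 10 mg/kg, vehicle PEG300, n = 3 animals.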

[14] = test system: Mus musculus; assay: Inhibition of LPS-induced TNFalpha production in mouse at 5 mg/kg, po administered 24 hrs before LPS challenge relative to control
[15] = test system: Blood; assay: Inhibition of LPS-induced IL1-beta production in human whole blood; type: functional, tissue-based
[16] = biological target: Cytochrome P450 2C19 (Homo sapiens, UniProt P33261); assay: Inhibition of CYP2C19; type: ADME
[17] = Volume of distribution at steady state in rat at 1 mg/kg, iv; type: ADME, organism-based; set-up: dose 1 mg/kg, route intravenous; conditions: in vivo, read-out: Vdss; summary of the method: as §3
[18] = test system: Blood; assay: Inhibition of LPS-induced TNFalpha production in human whole blood; type: functional, tissue-based
[19] = biological target: Cytochrome P450 3A4 (Homo sapiens, UniProt P08684); assay: Inhibition of CYP3A4; type: ADME
[20] = biological target: Cytochrome P450 2D6 (Homo sapiens, UniProt P10635); assay: Inhibition of CYP2D6; type: ADME
[21] = test system: Rattus norvegicus; assay: Inhibition of disease progression in rat adjuvant-induced arthritis model assessed as paw swelling at 0.3 mg/kg, po qd; type: functional; summary of the method: as §2
[22] = Protein binding in human; type: ADME, organism-based; conditions: in vivo, read-out: PB (converted)
[23] = Cmax in rat at 10 mg/kg, po; type: ADME, organism-based; set-up: dose 10 mg/kg, route oral; conditions: in vivo; summary of the method: as §3
[24] = test system: Rattus norvegicus; assay: Inhibition of disease progression in rat adjuvant-induced arthritis model assessed as paw swelling at 3 mg/kg, po qd; type: functional, organism-based; set-up: dose 3 mg/kg; summary of the method: as §2
[25] = Drug level in rat serum at 3 mg/kg after 18 hrs; type: ADME, organism-based; set-up: dose 3 mg/kg; conditions: read-out: Drug uptake
Summary of the method: (§4)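 Terminal serum concentrations in adjuvant-arthritis rats taken 18 h after the final once-daily oral dose.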

[26] = Oral bioavailability in rat at 10 mg/kg; type: ADME, organism-based; conditions: in vivo; summary of the method: as §3
[27] = Drug level in rat at 10 mg/kg, po after 24 hrs; type: ADME, organism-based; set-up: dose 10 mg/kg, route oral; conditions: in vivo, read-out: Drug uptake; summary of the method: as §3
[28] = test system: Liver microsomes; assay: Metabolic stability in rat liver microsomes; type: ADME, Microsome
[29] = Drug level in rat serum at 1 mg/kg after 18 hrs; type: ADME, organism-based; set-up: dose 1 mg/kg; conditions: read-out: Drug uptake; summary of the method: as §4
[30] = organism: Rattus norvegicus; assay: Inhibition of LPS-induced TNFalpha production in Lewis rat by ELISA; type: functional
Summary of the method: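 Rats dosed orally; two hours later LPS (10 µg, E. coli […]) in 1 mL PBS given IP. Dose–response used to derive oral ED₅₀.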

[31] = biological target: Cytochrome P450 2C9 (Homo sapiens, UniProt P11712); assay: Inhibition of CYP2C9; type: ADME
[32] = Half life in rat at 1 mg/kg, iv; type: ADME, organism-based; set-up: dose 1 mg/kg, route intravenous; conditions: in vivo; summary of the method: as §3
[33] = Permeability across human Caco-2 cells; type: ADME, cell-based; conditions: read-out: permeability
[34] = test system: Liver; assay: Metabolic stability in mouse liver microsomes; type: ADME, Microsome
[35] = test system: Mus musculus; assay: Inhibition of LPS-induced TNFalpha production in mouse at 5 mg/kg, po administered 24 hrs before LPS challenge relative to control; type: functional, organism-based; set-up: dose 5 mg/kg; summary of the method: as §1

Tyrosine-protein kinase Lck, sequence (P06239 whole entry): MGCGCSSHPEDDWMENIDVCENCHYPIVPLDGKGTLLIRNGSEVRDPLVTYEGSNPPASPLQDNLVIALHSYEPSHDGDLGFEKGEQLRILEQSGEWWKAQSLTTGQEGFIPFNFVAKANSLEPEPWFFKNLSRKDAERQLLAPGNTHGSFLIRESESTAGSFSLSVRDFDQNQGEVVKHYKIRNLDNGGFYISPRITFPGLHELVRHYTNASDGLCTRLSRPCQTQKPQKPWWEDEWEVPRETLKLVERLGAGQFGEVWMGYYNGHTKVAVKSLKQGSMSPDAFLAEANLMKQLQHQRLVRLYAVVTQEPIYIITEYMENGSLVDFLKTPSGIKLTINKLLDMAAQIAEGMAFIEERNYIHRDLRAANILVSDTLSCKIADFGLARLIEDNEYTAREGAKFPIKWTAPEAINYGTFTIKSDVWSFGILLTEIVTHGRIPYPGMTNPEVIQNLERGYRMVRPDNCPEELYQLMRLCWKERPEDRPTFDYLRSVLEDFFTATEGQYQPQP
Mitogen-activated protein kinase 14, sequence (Q16539 whole entry): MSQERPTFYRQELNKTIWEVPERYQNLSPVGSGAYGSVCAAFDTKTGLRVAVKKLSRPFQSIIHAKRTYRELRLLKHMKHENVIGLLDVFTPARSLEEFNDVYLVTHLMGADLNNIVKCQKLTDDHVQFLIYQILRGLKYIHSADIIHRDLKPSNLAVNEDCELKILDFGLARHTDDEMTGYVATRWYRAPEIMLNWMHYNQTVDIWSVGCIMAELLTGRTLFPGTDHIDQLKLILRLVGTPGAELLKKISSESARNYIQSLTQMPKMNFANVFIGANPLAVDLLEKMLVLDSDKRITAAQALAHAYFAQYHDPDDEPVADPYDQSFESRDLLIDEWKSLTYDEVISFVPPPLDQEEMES
Cytochrome P450 2C9, sequence (P11712 whole entry): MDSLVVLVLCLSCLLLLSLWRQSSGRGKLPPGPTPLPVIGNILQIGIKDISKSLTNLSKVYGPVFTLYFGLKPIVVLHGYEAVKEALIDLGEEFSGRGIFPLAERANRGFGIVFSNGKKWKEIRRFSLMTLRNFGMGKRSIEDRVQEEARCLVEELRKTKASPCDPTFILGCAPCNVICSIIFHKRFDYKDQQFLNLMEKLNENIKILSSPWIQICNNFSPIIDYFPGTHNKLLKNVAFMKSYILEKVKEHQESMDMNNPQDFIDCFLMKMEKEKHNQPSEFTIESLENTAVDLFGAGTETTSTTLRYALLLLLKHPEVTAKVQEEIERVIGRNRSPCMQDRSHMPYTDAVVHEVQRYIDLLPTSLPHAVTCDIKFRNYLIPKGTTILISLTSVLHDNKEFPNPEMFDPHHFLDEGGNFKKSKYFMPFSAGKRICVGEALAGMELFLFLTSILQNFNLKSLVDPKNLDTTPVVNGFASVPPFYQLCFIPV
hERG (KCNH2), sequence (Q12809 whole entry): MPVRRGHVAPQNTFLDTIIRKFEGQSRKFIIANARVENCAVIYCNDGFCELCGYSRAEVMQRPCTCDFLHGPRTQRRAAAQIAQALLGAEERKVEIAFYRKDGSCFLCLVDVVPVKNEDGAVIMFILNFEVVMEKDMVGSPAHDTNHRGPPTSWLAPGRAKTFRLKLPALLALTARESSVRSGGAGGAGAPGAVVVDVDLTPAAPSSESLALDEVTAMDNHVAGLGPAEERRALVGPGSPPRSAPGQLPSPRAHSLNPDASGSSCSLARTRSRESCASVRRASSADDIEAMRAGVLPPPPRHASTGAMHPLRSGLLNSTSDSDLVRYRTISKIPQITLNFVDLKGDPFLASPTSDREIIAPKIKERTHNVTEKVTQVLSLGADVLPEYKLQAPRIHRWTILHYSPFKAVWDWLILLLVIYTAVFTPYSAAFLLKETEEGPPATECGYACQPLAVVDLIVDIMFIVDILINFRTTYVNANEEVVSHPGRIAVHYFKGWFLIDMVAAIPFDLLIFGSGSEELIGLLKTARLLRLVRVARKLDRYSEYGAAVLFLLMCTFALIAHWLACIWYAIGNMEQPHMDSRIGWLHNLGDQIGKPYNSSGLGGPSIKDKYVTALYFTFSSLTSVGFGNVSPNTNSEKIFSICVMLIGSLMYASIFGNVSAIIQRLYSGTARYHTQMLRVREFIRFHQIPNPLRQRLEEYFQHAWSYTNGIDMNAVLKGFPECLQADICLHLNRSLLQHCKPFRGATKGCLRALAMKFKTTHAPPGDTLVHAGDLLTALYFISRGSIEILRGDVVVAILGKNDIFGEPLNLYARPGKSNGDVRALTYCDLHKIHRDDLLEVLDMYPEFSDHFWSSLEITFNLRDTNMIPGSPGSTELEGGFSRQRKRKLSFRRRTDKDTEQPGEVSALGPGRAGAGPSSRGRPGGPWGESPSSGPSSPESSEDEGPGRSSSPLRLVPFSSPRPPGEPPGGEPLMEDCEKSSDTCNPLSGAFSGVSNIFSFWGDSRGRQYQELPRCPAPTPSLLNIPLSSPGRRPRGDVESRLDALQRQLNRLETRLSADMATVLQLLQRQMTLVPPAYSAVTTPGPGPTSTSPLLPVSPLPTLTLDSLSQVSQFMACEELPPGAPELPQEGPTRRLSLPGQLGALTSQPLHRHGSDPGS
Cytochrome P450 2D6, sequence (P10635 whole entry): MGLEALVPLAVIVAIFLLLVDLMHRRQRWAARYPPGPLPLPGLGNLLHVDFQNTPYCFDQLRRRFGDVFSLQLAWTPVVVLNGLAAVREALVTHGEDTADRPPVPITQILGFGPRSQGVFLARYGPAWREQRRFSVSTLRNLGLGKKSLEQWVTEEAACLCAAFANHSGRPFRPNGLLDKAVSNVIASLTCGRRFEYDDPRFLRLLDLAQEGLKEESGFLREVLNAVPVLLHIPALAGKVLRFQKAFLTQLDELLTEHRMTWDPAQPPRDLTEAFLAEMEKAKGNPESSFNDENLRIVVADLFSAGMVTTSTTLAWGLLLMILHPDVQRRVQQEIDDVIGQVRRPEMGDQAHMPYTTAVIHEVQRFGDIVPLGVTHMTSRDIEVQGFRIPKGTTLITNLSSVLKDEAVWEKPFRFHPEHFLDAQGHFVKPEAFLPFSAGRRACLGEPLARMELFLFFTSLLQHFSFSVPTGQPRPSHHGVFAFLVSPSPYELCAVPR
Cytochrome P450 2C19, sequence (P33261 whole entry): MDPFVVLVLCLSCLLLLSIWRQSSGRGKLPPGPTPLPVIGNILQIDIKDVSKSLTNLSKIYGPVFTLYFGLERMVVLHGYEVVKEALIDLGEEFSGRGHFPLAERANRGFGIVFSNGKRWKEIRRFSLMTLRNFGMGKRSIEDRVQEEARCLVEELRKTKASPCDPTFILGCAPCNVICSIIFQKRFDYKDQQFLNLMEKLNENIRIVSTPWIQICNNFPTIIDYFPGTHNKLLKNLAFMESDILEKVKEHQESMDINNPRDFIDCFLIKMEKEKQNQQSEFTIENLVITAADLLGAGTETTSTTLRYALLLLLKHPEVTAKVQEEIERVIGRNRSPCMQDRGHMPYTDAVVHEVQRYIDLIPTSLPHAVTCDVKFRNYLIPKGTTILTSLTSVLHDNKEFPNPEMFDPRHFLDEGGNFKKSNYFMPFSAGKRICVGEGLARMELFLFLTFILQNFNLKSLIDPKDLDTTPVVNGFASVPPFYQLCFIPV
Cytochrome P450 3A4, sequence (P08684 whole entry): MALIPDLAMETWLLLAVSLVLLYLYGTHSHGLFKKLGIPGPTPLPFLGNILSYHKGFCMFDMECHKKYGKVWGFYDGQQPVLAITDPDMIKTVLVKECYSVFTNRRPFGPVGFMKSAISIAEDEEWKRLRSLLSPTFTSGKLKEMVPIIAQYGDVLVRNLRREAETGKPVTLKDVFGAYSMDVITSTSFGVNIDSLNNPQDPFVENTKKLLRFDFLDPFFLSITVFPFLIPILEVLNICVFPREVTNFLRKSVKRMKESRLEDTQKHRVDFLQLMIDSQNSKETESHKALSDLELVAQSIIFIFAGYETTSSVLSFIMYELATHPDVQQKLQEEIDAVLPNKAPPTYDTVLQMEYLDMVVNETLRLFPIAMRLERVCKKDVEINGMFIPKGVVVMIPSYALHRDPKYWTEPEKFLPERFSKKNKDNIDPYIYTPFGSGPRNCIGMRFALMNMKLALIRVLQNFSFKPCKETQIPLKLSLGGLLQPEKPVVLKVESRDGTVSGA

Cc1ccc(C(N)=O)cc1NC(=O)c1cnc(NC(C)C)s1
IC50 [1]: 35 nM | IC50 [2]: > 50000 nM | IC50 [3]: 3.2 nM

CC[C@H](C)Nc1ncc(C(=O)Nc2cc(C(=O)NC)ccc2C)s1
concentration [4]: 250 nM | IC50 [1]: 4.1 nM | IC50 [2]: > 50000 nM | inhibition in vivo at 5 mg/kg [5]: 69%

CCCNc1nc(C)c(C(=O)Nc2cc(C(=O)NCC)ccc2C)s1
IC50 [3]: 130 nM

CC[C@@H](C)Nc1ncc(C(=O)Nc2cc(C(=O)NC)ccc2C)s1
IC50 [6]: 99 nM | Stability [7]: 0 nmol/min/mg | Activity [8]: Active | inhibition at 30 µM [9]: 7% | Activity [10]: > 40 µM | solubility [11]: 22 µg/mL (≈ 63.5 µM) | AUC(0-t) at 24 h [12]: 25 µM·h | clearance [13]: 14.1 mL/min/kg | IC50 [1]: 2.9 nM | inhibition in vivo at 5 mg/kg [14]: 46% | IC50 [15]: 600 nM | Activity [16]: > 40 µM | Vd [17]: 1.8 L/kg | IC50 [18]: 54 nM | Activity [19]: > 40 µM | Activity [20]: > 40 µM | inhibition in vivo at 0.3 mg/kg [21]: 46% | fraction unbound [22]: 0.18 | Cmax [23]: 8700 nM | Activity [24]: Active | concentration at 18 h [25]: 16 nM | bioavailability [26]: 75% | concentration at 24 h [27]: 7.6 nM | IC50 [2]: 22000 nM | Stability [28]: 0 nmol/min/mg | concentration at 18 h [29]: 8.1 nM | ED50 [30]: 2 mg/kg | Activity [31]: > 40 µM | half-life [32]: 1.8 h | Papp [33]: 8.3 ×10⁻⁶ cm/s | Stability [34]: 0 nmol/min/mg

Cc1cccc(Cl)c1NC(=O)c1cnc(Nc2ccccc2)s1
IC50 [3]: 62 nM

CCCNc1nc2c(s1)C(=O)N(c1cc(C(=O)NCC)ccc1C)C2
IC50 [3]: 160 nM

CNC(=O)c1ccc(C)c(N2Cc3nc(NC4CCCC4)sc3C2=O)c1
IC50 [3]: 110 nM

CCCNc1ncc(C(=O)Nc2c(C)cccc2Cl)s1
IC50 [1]: > 2000 nM | IC50 [3]: 28 nM

Cc1cccc(Cl)c1NC(=O)c1cnc(NC2CCC2)s1
IC50 [2]: 3310 nM | IC50 [3]: 36 nM

CCNC(=O)c1ccc(C)c(NC(=O)c2cnc(NC(C)C)s2)c1
concentration [4]: 330 nM | IC50 [1]: 11 nM | IC50 [2]: > 50000 nM | IC50 [3]: 3.4 nM | inhibition in vivo at 5 mg/kg [5]: 68%

CNC(=O)c1ccc(C)c(NC(=O)c2cnc(NCCOC)s2)c1
IC50 [1]: > 250 nM | IC50 [3]: 22 nM

Cc1ccc(C(=O)Nc2ccn[nH]2)cc1NC(=O)c1cnc(NC(C)C)s1
IC50 [1]: 7.9 nM | IC50 [3]: 4.2 nM

CCCNc1ncc(C(=O)Nc2cc(C(=O)NC)ccc2C)s1
IC50 [1]: 42 nM | IC50 [2]: 4800 nM | IC50 [3]: 4.5 nM

Cc1ccc(C(=O)Nc2ccon2)cc1NC(=O)c1cnc(NC(C)C)s1
IC50 [1]: 1 nM

CCCNc1ncc(C(=O)Nc2cc(C(=O)NCC)ccc2C)s1
IC50 [1]: 2.7 nM | Activity [35]: inactive | IC50 [2]: 1900 nM | IC50 [3]: 2 nM

Cc1cccc(Cl)c1NC(=O)c1cnc(NC2CC2)s1
IC50 [1]: 1500 nM | IC50 [2]: 140 nM | IC50 [3]: 39 nM

CNC(=O)c1ccc(C)c(NC(=O)c2cnc(NC(C)C)s2)c1
concentration [4]: 400 nM | IC50 [1]: 8.7 nM | Activity [35]: inactive | IC50 [2]: > 50000 nM | IC50 [3]: 3.5 nM | inhibition in vivo at 5 mg/kg [5]: 62%

CNC(=O)c1ccc(C)c(N2Cc3nc(NC(C)C)sc3C2=O)c1
IC50 [3]: 110 nM

CCNC(=O)c1ccc(C)c(NC(=O)c2sc(NCC)nc2C)c1
IC50 [3]: 330 nM

CCNc1ncc(C(=O)Nc2c(C)cccc2Cl)s1
IC50 [3]: 140 nM

CCNC(=O)c1ccc(C)c(N2Cc3nc(NC(C)C)sc3C2=O)c1
IC50 [1]: > 250 nM | IC50 [3]: 34 nM

CCCNc1nc2c(s1)C(=O)N(c1cc(C(=O)NC)ccc1C)C2
IC50 [3]: 270 nM

CCCNc1ncc(C(=O)Nc2cc(C(N)=O)ccc2C)s1
IC50 [1]: 23 nM | IC50 [3]: 4.1 nM

Cc1ccc(C(=O)Nc2ccnn2C)cc1NC(=O)c1cnc(NC(C)C)s1
IC50 [1]: 6.4 nM | IC50 [2]: 5800 nM | IC50 [3]: 5.4 nM

Cc1cccc(Cl)c1NC(=O)c1cnc(NC(C)C)s1
IC50 [1]: 160 nM | IC50 [3]: 13 nM
